Experimental data reported in ChEMBL document CHEMBL3526050, “Elucidation of the metabolic pathways and the resulting multiple metabolites of almorexant, a dual orexin receptor antagonist, in humans” (Drug Metab Dispos, 2013).

Columns and labels:
[1] = Drug level in feces of healthy human treated with [14C]almorexant at 200 mg, po dosed as single dose; format: ADME, organism-based; settings: in vivo
Summary of the method: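 Feces pooled by weight across 6 subjects (0–48 to 192–332 h) and extracted three times with acetonitrile, then dried and reconstituted. Analyzed by radio-LC-MS/MS with a methanol/acetonitrile gradient and scintillation-counted fractions. Procedural recovery was 73.0%. Reported as percent of administered radioactive dose.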

[2] = tested on: Homo sapiens; experiment: AUC (0 to t) in healthy human assessed as total radioactivity at 200 mg, po dosed as single dose; settings: in vivo
[3] = Tmax in healthy human at 200 mg, po dosed as single dose; format: ADME, organism-based; settings: in vivo
Summary of the method: (§1)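 Plasma parent and metabolites M3, M5, M6, M8 after one 200 mg oral 14C dose in 6 fasted male subjects, sampled 0.17–240 h. Validated LC-MS/MS with penta-deuterated internal standards and positive ESI. Low range 0.4/1.0–100 ng/mL using supported liquid extraction, high range 50–1000 ng/mL using protein precipitation. Noncompartmental analysis, geometric means (95% CI), Tmax median (range).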

[4] = tested on: Homo sapiens; experiment: Toxicity in healthy human assessed as incidence of adverse events at 200 mg, po dosed as single dose; format: organism-based; settings: in vivo
[5] = Drug excretion in healthy human feces assessed as total radioactivity at 200 mg, po dosed as single dose; format: ADME, organism-based; settings: in vivo
Summary of the method: (§2)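 Urine collected in 8-h then 24-h intervals, and all feces for 10 days (longer if recovery <90%) after one 200 mg oral 14C dose in 6 fasted males. Urine counted directly by liquid scintillation. Feces homogenized in water, and about 300 mg aliquots combusted before counting, done in triplicate. Stearic acid 14C quality controls were included.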

[6] = Cmax in healthy human at 200 mg, po dosed as single dose; format: ADME, organism-based; design: dose 200 mg, route oral; settings: in vivo; summary of the method: as §1
[7] = tested on: Homo sapiens; experiment: Toxicity in healthy human assessed as effect on clinical laboratory parameters at 200 mg, po dosed as single dose; format: organism-based; settings: in vivo
[8] = Half life in healthy human at 200 mg, po dosed as single dose; format: ADME, organism-based; settings: in vivo; summary of the method: as §1
[9] = tested on: Homo sapiens; experiment: Toxicity in healthy human assessed as effect on vital signs parameters at 200 mg, po dosed as single dose; format: organism-based; settings: in vivo
[10] = tested on: Homo sapiens; experiment: Toxicity in healthy human at 200 mg, po dosed as single dose; format: organism-based; settings: in vivo
[11] = tested on: Blood; experiment: AUC (0 to infinity) in healthy human whole blood assessed as radioactivity at 200 mg, po dosed as single dose; format: ADME, organism-based; design: dose 200 mg, route oral, time infinity; settings: in vivo
Summary of the method: (§3)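 Six fasted healthy male subjects given one oral capsule of 200 mg almorexant with about 84 µCi 14C. EDTA blood taken pre-dose to 240 h. Whole blood (solubilized, peroxide-treated) and plasma counted in triplicate by liquid scintillation. Noncompartmental PK: Cmax/Tmax read directly, linear trapezoidal AUC extrapolated via λz, t1/2 = ln2/λz. Geometric mean (95% CI), Tmax median (range).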

[12] = tested on: Homo sapiens; experiment: Cmax in healthy human assessed as total radioactivity at 200 mg, po dosed as single dose; format: ADME, organism-based; design: dose 200 mg, route oral; settings: in vivo; summary of the method: as §3
[13] = tested on: Homo sapiens; experiment: Tlast in healthy human at 200 mg, po dosed as single dose; format: ADME, organism-based; settings: in vivo
Summary of the method: (§4)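 Plasma from 6 subjects given one 200 mg oral 14C dose, pooled over at least 2 time points and acetonitrile-precipitated. Radio-LC-MS/MS used a C18 column with ammonium formate pH 4.0/acetonitrile gradient and 0.15-min fractions scintillation-counted. Peak radioactivity converted to ng-equivalents/mL to give AUC0-t. Co-eluting metabolites grouped and expressed relative to parent AUC and to total radioactivity.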

[14] = tested on: Blood; experiment: Half life in healthy human whole blood assessed as radioactivity at 200 mg, po dosed as single dose; format: ADME, organism-based; settings: in vivo; summary of the method: as §3
[15] = tested on: Plasma; experiment: Cmax in healthy human plasma assessed as radioactivity at 200 mg, po dosed as single dose; format: ADME, organism-based; design: dose 200 mg, route oral; settings: in vivo; summary of the method: as §3
[16] = tested on: Homo sapiens; experiment: Drug level in healthy human at 200 mg, po dosed as single dose relative to total radioactivity; format: ADME, organism-based; settings: in vivo; summary of the method: as §4
[17] = Ratio of drug level in whole blood to plasma in healthy human at 200 mg, po dosed as single dose; format: ADME, organism-based; settings: whole blood and plasma; summary of the method: as §3
[18] = AUC (0 to infinity) in healthy human at 200 mg, po dosed as single dose; format: ADME, organism-based; design: dose 200 mg, route oral, time infinity; settings: plasma; summary of the method: as §1
[19] = tested on: Plasma; experiment: Half life in healthy human plasma assessed as radioactivity at 200 mg, po dosed as single dose; format: ADME, organism-based; settings: in vivo; summary of the method: as §3
[20] = tested on: Plasma; experiment: Drug level in plasma of healthy human treated with [14C]almorexant at 200 mg, po dosed as single dose; format: ADME, organism-based; settings: in vivo; summary of the method: as §4
[21] = tested on: Homo sapiens; experiment: AUC (0 to t) in healthy human at 200 mg, po dosed as single dose; format: ADME, organism-based, Plasma; settings: in vivo; summary of the method: as §4
[22] = Drug excretion in healthy human urine assessed as total radioactivity at 200 mg, po dosed as single dose; format: ADME, organism-based; settings: in vivo; summary of the method: as §2
[23] = tested on: Homo sapiens; experiment: Tlast in healthy human assessed as total radioactivity at 200 mg, po dosed as single dose; format: ADME, organism-based; settings: in vivo
[24] = tested on: Blood; experiment: Tmax in healthy human whole blood assessed as radioactivity at 200 mg, po dosed as single dose; format: ADME, organism-based; settings: in vivo; summary of the method: as §3
[25] = tested on: Plasma; experiment: Tmax in healthy human plasma assessed as radioactivity at 200 mg, po dosed as single dose; format: ADME, organism-based; settings: in vivo; summary of the method: as §3
[26] = tested on: Blood; experiment: Cmax in healthy human whole blood assessed as radioactivity at 200 mg, po dosed as single dose; format: ADME, organism-based; design: dose 200 mg, route oral; settings: in vivo; summary of the method: as §3
[27] = tested on: Homo sapiens; experiment: Tmax in healthy human assessed as total radioactivity at 200 mg, po dosed as single dose; format: ADME, organism-based; settings: in vivo; summary of the method: as §3
[28] = tested on: Plasma; experiment: AUC (0 to infinity) in healthy human plasma assessed as radioactivity at 200 mg, po dosed as single dose; format: ADME, organism-based; design: dose 200 mg, time infinity, route oral; settings: in vivo; summary of the method: as §3
[29] = tested on: Homo sapiens; experiment: Toxicity in healthy human assessed as effect on ECG variables parameters at 200 mg, po dosed as single dose; format: organism-based; settings: in vivo
[30] = tested on: Homo sapiens; experiment: Half life in healthy human treated with [14C]almorexant at 200 mg, po dosed as single dose; format: ADME, organism-based; settings: in vivo; summary of the method: as §1
[31] = tested on: Homo sapiens; experiment: Tmax in healthy human treated with [14C]almorexant at 200 mg, po dosed as single dose; format: ADME, organism-based; settings: in vivo; summary of the method: as §1
[32] = tested on: Homo sapiens; experiment: AUC (0 to infinity) in healthy human treated with [14C]almorexant at 200 mg, po dosed as single dose; format: ADME, organism-based, Plasma; design: dose 200 mg, route oral, time infinity; settings: in vivo
[33] = tested on: Homo sapiens; experiment: Cmax in healthy human treated with [14C]almorexant at 200 mg, po dosed as single dose; format: ADME, organism-based; design: dose 200 mg, route oral; settings: in vivo
[34] = tested on: Homo sapiens; experiment: Drug level in healthy human treated with [14C]almorexant at 200 mg, po dosed as single dose relative to almorexant; format: ADME, organism-based; settings: in vivo; summary of the method: as §4
[35] = tested on: Homo sapiens; experiment: Tlast in healthy human treated with [14C]almorexant at 200 mg, po dosed as single dose; format: ADME, organism-based; settings: in vivo; summary of the method: as §4
[36] = tested on: Homo sapiens; experiment: Drug level in healthy human treated with [14C]almorexant at 200 mg, po dosed as single dose relative to total radioactivity; format: ADME, organism-based; settings: in vivo; summary of the method: as §4
[37] = tested on: Homo sapiens; experiment: AUC (0 to t) in healthy human treated with [14C]almorexant at 200 mg, po dosed as single dose; format: ADME, organism-based, Plasma; settings: in vivo; summary of the method: as §4
[38] = Tmax in po dosed healthy human; format: ADME, organism-based; settings: in vivo
[39] = Terminal half life in po dosed healthy human; format: ADME, organism-based; settings: in vivo, read-out: beta t1/2 (converted)
[40] = Clearance in po dosed healthy human; format: ADME, organism-based; settings: in vivo
[41] = Absolute bioavailability in po dosed healthy human; format: ADME, organism-based; settings: in vivo
[42] = tested on: Homo sapiens; experiment: Volume of distribution in po dosed healthy human; format: ADME, organism-based; settings: in vivo
[43] = Tmax in po dosed healthy human receiving additional evening dose; format: ADME, organism-based; settings: in vivo

## CNC(=O)[C@@H](c1ccccc1)[n+]1ccc2cc(O)c(OC)cc2c1CCc1ccc(C(F)(F)F)cc1
[1]
  Drug metabolism: metabolite_detected

## CNC(=O)[C@@H](c1ccccc1)N1CCc2cc(O)c(O)cc2[C@@H]1CCc1ccc(C(F)(F)F)cc1
[1]
  Drug metabolism: metabolite_detected

## CNC(=O)[C@@H](c1ccccc1)N1CCc2cc(OC)c(OC)cc2[14C@@H]1CCc1ccc(C(F)(F)F)cc1
[2]
  AUC(0-t): 54100 ng.Eq.hr/ml
[3]
  Tmax: 0.8 h
[4]
  Activity: Non-toxic
[5]
  Drug excretion: 38.7%
[6]
  Cmax: 113 ng/mL
[7]
  Activity: Non-toxic
[8]
  half-life: 17.8 h
[9]
  Activity: Non-toxic
[10]
  Activity: Non-toxic
[11]
  AUC: 26321 ng.Eq.hr/ml
[1]
  Drug metabolism: metabolite_detected
[12]
  Cmax: 1050 ng.Eq/ml
[13]
  Tlast: 1.6 h
[14]
  t1/2: 39 h
[15]
  Cmax: 1060 ng.Eq/ml
[16]
  Drug uptake: 0.11%
[17]
  blood plasma ratio: 0.51
[18]
  AUC(0-inf): 262 ng·h/mL
[19]
  t1/2: 78 h
[20]
  Drug metabolism: metabolite_detected
[21]
  AUCt: 61.2 ng.Eq.hr/ml
[22]
  Drug excretion: 8.34%
[23]
  Tlast: 300 h
[24]
  Tmax: 1 h
[25]
  Tmax: 1 h
[26]
  Cmax: 678 ng.Eq/ml
[27]
  Tmax: 1.6 h
[28]
  AUC: 51547 ng.Eq.hr/ml
[29]
  Activity: Non-toxic

## CNC(=O)[C@@H](c1ccccc1)N1CCc2cc(OC)c(O)cc2[C@@H]1CCc1ccc(C(F)(F)F)cc1
[30]
  t1/2: 21.7 h
[1]
  Drug metabolism: metabolite_detected
[31]
  Tmax: 1 h
[32]
  AUC: 386 ng·h/mL
[20]
  Drug metabolism: metabolite_detected
[33]
  Cmax: 61.4 ng/mL

## CNC(=O)[C@@H](c1ccccc1)N1CCc2cc(O)c(OC)cc2[C@@H]1CCc1ccc(C(F)(F)F)cc1
[30]
  t1/2: 22.1 h
[1]
  Drug metabolism: metabolite_detected
[31]
  Tmax: 0.8 h
[32]
  AUC: 160 ng·h/mL
[20]
  Drug metabolism: metabolite_detected
[33]
  Cmax: 25.7 ng/mL

## COc1cc2c(cc1OC)[C@H](CCc1ccc(C(F)(F)F)cc1)NC[C@H]2O (racemic)
[3]
  Tmax: 1.6 h
[34]
  Drug uptake: 28.1%
[35]
  Tlast: 1.6 h
[36]
  Drug uptake: 0.03%
[37]
  AUCt: 17.2 ng.Eq.hr/ml

## CNC(=O)[C@@H](c1ccccc1)N1CCc2cc(OC)c(OC)cc2[C@@H]1CCc1ccc(C(F)(F)F)cc1 [ALMOREXANT]
[38]
  Tmax: 0.8 h
[39]
  half-life: 17.8 h
[40]
  CL/F: 717 mL/min
[41]
  bioavailability: 11.4%
[42]
  Vd: 683 L
[43]
  Tmax: 3 h
